Laboratory results published in paper PMC4183664 (Journal of the American Chemical Society, 2014).

Tests used:
[1] = tested on: SW-480 colon cancer cells; assay: Effect of GLUT1 inhibitors on internalization of BLM-Cy5**; format: cell-based; conditions: pretreatment with different concentrations of inhibitor, 37 °C, 2 h, then 25 μM dye-labeled conjugate 44; 2 s exposure
Procedure, shortened: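 SW480 cells kept in RPMI 1640 with 10% FBS and 1% pen-strep at 37 °C, 5% CO2. Seeded on glass chamber slides at 5000 cells/well for 48 h. At 70% confluence, rinsed with PBS and switched to phenol-red-free RPMI. Pretreated 2 h at 37 °C with cytochalasin B or phloretin, then 25 μM Cy5-labeled conjugate for 1 h at 37 °C. PBS-washed, fixed 5 min in 4% paraformaldehyde, DAPI-mounted, imaged through Cy5 filter with 40× oil objective; cells counted.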

[2] = tested on: DU145 human prostate cancer cells; assay: MTT cytotoxicity assay; format: cell-based; conditions: 24 h incubation, four concentrations, 5% DMSO, MTT read at 560 nm
Procedure, shortened: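 DU145 cells grown in log phase in MEM with 10% FBS and 1% pen-strep. Trypsinized, seeded at 5000 cells/well and incubated 24 h. Medium replaced with compound-containing medium (5% DMSO final) for 24 h. MTT solution (5 mg/mL in PBS, pH 7.4) added for 3 h at 37 °C. Crystals dissolved in DMSO; absorbance read at 560 nm, reference 670 nm. Viability = OD560/[OD560(positive control) − OD560(negative control)], with linear fit.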

[3] = tested on: supercoiled pSP64 plasmid DNA; assay: Relaxation of supercoiled pSP64 plasmid DNA by Fe; format: biochemical; conditions: Fe(II) chelate; pSP64, 50 mM Tris-HCl pH 8.0, 25 °C, 30 min; agarose gel
Procedure, shortened: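 200 ng supercoiled pSP64 treated with freshly prepared Fe2+ (from ferrous ammonium sulfate) plus compound at 2 or 4 μM, in 50 mM Tris-HCl pH 8.0, 25 °C for 30 min. Quenched with glycerol/bromophenol blue loading buffer. Run on 1% agarose gel in 9 mM Tris-borate pH 8.3 with 320 μM Na2EDTA, 96 V for 2 h. Stained 1 h with 0.5 μg/mL ethidium bromide, destained in water, viewed under UV. Cleaved DNA given as percent of total per lane.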

[4] = tested on: supercoiled DNA; conditions: relative to BLM; cited from earlier work

Molecule	inhibition of BLM-Cy5** (44) binding/uptake [1]	cytotoxicity toward cultured DU145 cells (cell viability, MTT) [2]	extent of double-strand cleavage of plasmid DNA [3]	double-strand DNA cleavage [4]	potency of supercoiled DNA relaxation, fold less than for BLM [4]
C=C1[C@@H](C)[C@H]2[C@H](Cc3ccccc3)NC(=O)[C@]23OC(=O)/C=C/[C@H](O)CCC[C@@H](C)C/C=C/[C@H]3[C@@H]1O [cytochalasin B]	substantial and dose-dependent inhibition	–	–	–	–
O=C(CCc1ccc(O)cc1)c1c(O)cc(O)cc1O [phloretin]	substantial and dose-dependent inhibition	–	–	–	–
bleomycin A5 [BLM A5]	–	the most potent of the derivatives tested	–	–	–
deglycobleomycin A5 [deglycoBLM A5]	–	cytotoxic to DU145 cells but much less so than BLM A5	minimal double-strand cleavage of plasmid DNA	much less double-strand cleavage is apparent	2–3 fold
